Test results: ChEMBL document CHEMBL4270634, “Benzothiazole carbamates and amides as antiproliferative species” (Eur J Med Chem, 2018)
Calls of active or inactive are those of the source. No cut-off for these calls is given here.

Columns and labels:
MCF7 [1] = assay: Decrease in ROS production in human MCF7 cells at 25 uM measured after 24 hrs by DCFH-DA probe based flow cytometric analysis; assay type: functional; parameters: scale not given: the % may be the effect or the level left
In short: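 MCF-7 cells exposed 24 h at 25 µM. Intracellular ROS measured by flow cytometry with DCFH-DA and compared to untreated control cells.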

NTERA-2-cl-D1 [2] = assay: Induction of cell detachment in human NT2/D1 cells assessed as floating cells at 1 uM after 48 hrs by trypan blue exclusion assay relative to total cell number; assay type: functional
NTERA-2-cl-D1 [3] = assay: Induction of apoptosis in human NT2/D1 cells assessed as early apoptotic cells at 1 uM after 24 hrs by Annexin V-FITC/PI staining based flow cytometry; assay type: functional
In short: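 NT2/D1 cells exposed to 1 µM for 24 h and 48 h. Floating and adherent cells were harvested separately, and each was analysed by Annexin V-FITC/PI flow cytometry for early and late apoptotic fractions.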

Mus musculus [4] = assay: Acute toxicity in athymic nude mouse at 100 to 400 mg/kg ip administered as single dose measured after 14 days; assay type: organism-based; conditions: in vivo, 336 h
In short: (§1)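 Single i.p. injection into nontumored female athymic nude mice as an NCI maximum-tolerated-dose acute toxicity assay.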

NTERA-2-cl-D1 [5] = assay: Induction of cell detachment in human NT2/D1 cells at 1 uM after 24 hrs; assay type: functional, cell-based
NTERA-2-cl-D1 [6] = assay: Inhibition of colony formation in human NT2/D1 cells at IC50 measured after 7 days by crystal violet staining based inverted microscopy relative to control; assay type: functional
In short: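 NT2/D1 cells seeded and treated at once at IC50 concentration. Colonies formed after seven days were stained and counted, expressed as % of untreated colonies. Mean ± SEM, two independent experiments.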

MCF7 [7] = assay: Cell cycle arrest in human MCF7 cells assessed as accumulation at G2/M phase at 25 uM after 48 hrs by propidium iodide staining based flow cytometry (reference value: 28.03%); assay type: functional
MCF7 [8] = assay: Induction of apoptosis in human MCF7 cells assessed as decrease in p73 protein expression level at IC50 measured after 24 to 48 hrs by flow cytometric analysis; assay type: functional, cell-based
Mus musculus [9] = assay: Acute toxicity in athymic nude mouse at 50 to 200 mg/kg ip administered as single dose measured after 14 days; assay type: organism-based; conditions: in vivo, 336 h; in short: as §1
MCF7 [10] = assay: Induction of apoptosis in human MCF7 cells assessed as necrotic cells at 25 uM after 48 hrs by Annexin V-FITC/PI staining based flow cytometry (reference value: 0.82%); assay type: functional
MCF7 [11] = assay: Induction of apoptosis in human MCF7 cells assessed as early apoptotic cells at 25 uM after 24 hrs by Annexin V-FITC/PI staining based flow cytometry (reference value: 1.30%); assay type: functional
In short: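 MCF-7 cells were treated for 24 h at a single concentration (25 µM or 30 µM, depending on compound). Apoptosis was assessed by bivariate Annexin V-FITC/PI flow cytometry, distinguishing early apoptotic from late apoptotic/necrotic cells, against untreated control.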

MCF7 [12] = assay: Effect on Bcl-2 protein expression level in human MCF7 cells at IC50 measured after 24 hrs by flow cytometric analysis; assay type: functional, cell-based
In short: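 Bax and Bcl-2 expression in MCF-7 cells quantified by FACS after 24 and 48 h at a single equipotent (IC₅₀) concentration; Bax/Bcl-2 ratio expressed as fold of untreated control.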

MCF7 [13] = assay: Cell cycle arrest in human MCF7 cells assessed as accumulation at G0/G1 phase at 25 uM after 24 hrs by propidium iodide staining based flow cytometry (reference value: 44.23%); assay type: functional
MCF7 [14] = assay: Cell cycle arrest in human MCF7 cells at 25 uM by propidium iodide staining based flow cytometry; assay type: functional; conditions: TDE = time-dependent effect
MCF7 [15] = assay: Cell cycle arrest in human MCF7 cells assessed as accumulation at S phase at 25 uM after 24 hrs by propidium iodide staining based flow cytometry (reference value: 28.27%); assay type: functional
MCF7 [16] = assay: Cell cycle arrest in human MCF7 cells assessed as accumulation at sub-G1 phase at 25 uM after 48 hrs by propidium iodide staining based flow cytometry (reference value: 0.41%); assay type: functional
MCF7 [17] = assay: Induction of mitochondrial membrane potential loss in human MCF7 cells at IC50 measured after 48 hrs by Rh123 dye-based flow cytometric analysis; assay type: functional
In short: (§2)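 Mitochondrial membrane potential was assessed by Rh123 incorporation with flow cytometry and compared with untreated cells.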

MCF7 [18] = assay: Decrease in ROS production in human MCF7 cells at IC50 measured after 24 to 48 hrs by DCFH-DA probe based flow cytometric analysis; assay type: functional, cell-based
MCF7 [19] = assay: Induction of apoptosis in human MCF7 cells assessed as increase in Bax protein expression level at IC50 measured after 24 to 48 hrs by flow cytometric analysis; assay type: functional, cell-based
MCF7 [20] = assay: Induction of apoptosis in human MCF7 cells assessed as necrotic cells at 25 uM after 24 hrs by Annexin V-FITC/PI staining based flow cytometry (reference value: 2.62%); assay type: functional
MCF7 [21] = assay: Cell cycle arrest in human MCF7 cells assessed as accumulation at G0/G1 phase at 25 uM after 48 hrs by propidium iodide staining based flow cytometry (reference value: 48.80%); assay type: functional
MCF7 [22] = assay: Effect on cyclin B1 levels in human MCF7 cells at 25 uM after 24 hrs by propidium iodide staining based flow cytometry (reference value: 26.6%); assay type: functional
In short: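 MCF-7 cells treated 24 h at 25 µM or 30 µM; intracellular cyclin B1 level measured by flow cytometry.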

MCF7 [23] = assay: Induction of apoptosis in human MCF7 cells assessed as late apoptotic cells at 25 uM after 24 hrs by Annexin V-FITC/PI staining based flow cytometry (reference value: 2.78%); assay type: functional
MCF7 [24] = assay: Induction of apoptosis in human MCF7 cells assessed as increase in p53 protein expression level at IC50 measured after 24 to 48 hrs by flow cytometric analysis; assay type: functional, cell-based
MCF7 [25] = assay: Induction of apoptosis in human MCF7 cells assessed as decrease in Bcl-2 protein expression level at IC50 measured after 48 hrs by flow cytometric analysis; assay type: functional, cell-based
MCF7 [26] = assay: Cell cycle arrest in human MCF7 cells assessed as accumulation at S phase at 25 uM after 48 hrs by propidium iodide staining based flow cytometry (reference value: 23.07%); assay type: functional
MCF7 [27] = assay: Induction of apoptosis in human MCF7 cells assessed as late apoptotic cells at 25 uM after 48 hrs by Annexin V-FITC/PI staining based flow cytometry (reference value: 2.95%); assay type: functional
MCF7 [28] = assay: Induction of apoptosis in human MCF7 cells assessed as early apoptotic cells at 25 uM after 48 hrs by Annexin V-FITC/PI staining based flow cytometry (reference value: 0.98%); assay type: functional
MCF7 [29] = assay: Cell cycle arrest in human MCF7 cells assessed as accumulation at G2/M phase at 25 uM after 24 hrs by propidium iodide staining based flow cytometry (reference value: 27.04%); assay type: functional
MCF7 [30] = assay: Induction of mitochondrial membrane potential loss in human MCF7 cells at IC50 measured after 24 hrs by Rh123 dye-based flow cytometric analysis; assay type: functional, cell-based; in short: as §2
MCF7 [31] = assay: Cell cycle arrest in human MCF7 cells assessed as accumulation at sub-G1 phase at 25 uM after 24 hrs by propidium iodide staining based flow cytometry (reference value: 0.65%); assay type: functional

CCCOC(=O)Nc1nc2ccc(OCC)cc2s1
Activity (MCF7 [1]): 15%

CCCCSc1ccc2nc(NC(=O)OCCC)sc2c1
Activity (NTERA-2-cl-D1 [2]): 91%
Activity (NTERA-2-cl-D1 [3]): 20%
Activity (Mus musculus [4]): Non-Toxic
Activity (NTERA-2-cl-D1 [5]): Active
inhibition (INH) (NTERA-2-cl-D1 [6]): 70%

CCCOC(=O)Nc1nc2ccc(SCCC)cc2s1
Activity (MCF7 [7]): 15.25%
Activity (MCF7 [8]): inactive
Activity (Mus musculus [9]): Non-Toxic
Activity (MCF7 [10]): 2.61%
Activity (MCF7 [11]): 21%
Activity (MCF7 [12]): inactive
Activity (NTERA-2-cl-D1 [2]): 69%
Activity (MCF7 [13]): 15.62%
Activity (MCF7 [14]): Tde
Activity (NTERA-2-cl-D1 [3]): 20%
Activity (MCF7 [15]): 19.3%
Activity (MCF7 [16]): 50.4%
Activity (MCF7 [17]): >80%
Activity (MCF7 [18]): Active
Activity (MCF7 [19]): Active
Activity (MCF7 [20]): 3.53%
Activity (MCF7 [21]): 18.82%
Activity (NTERA-2-cl-D1 [5]): Active
Activity (MCF7 [22]): 50.8%
Activity (MCF7 [23]): 4.33%
Activity (MCF7 [24]): Active
Activity (MCF7 [25]): Active
Activity (MCF7 [26]): 15.9%
Activity (MCF7 [27]): 7.53%
Activity (MCF7 [28]): 61.06%
inhibition (INH) (NTERA-2-cl-D1 [6]): 40%
Activity (MCF7 [29]): 40.66%
Activity (MCF7 [30]): Active
Activity (MCF7 [31]): 24.58%
